Results published in ChEMBL document CHEMBL1122224, “Synthesis and gastric antisecretory properties of 4,5-unsaturated derivatives of 15-deoxy-16-hydroxy-16-methylprostaglandin E1” (J Med Chem, 1983).

Tests used:
[1] = test system: Canis familiaris; assay: Antisecretory activity after iv administration in histamine-stimulated Heidenhain pouch dogs; Range is 0.3-1.0; format: functional; conditions: Canis lupus familiaris
Method in brief: (§1)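 Conscious Heidenhain-pouch dogs, fasted 18 h, with iv saline. Histamine is infused at 1.0 mg/h (about 13.0 mL/h) to a steady plateau. A single iv bolus of PG follows, from ethanol stock diluted in isoosmotic phosphate buffer (≤20% alcohol). Doses are log-spaced, usually 0.1–100 μg/kg, with ≥2 dogs per dose. Acid is measured by titration to pH 7.0 in 15-min samples; ED50 is the 50% inhibition of total acid output.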

[2] = Ratio of ED50 of diarrheal effect to antisecretory effect; format: ADME; conditions: read-out: Therapeutic index
Method in brief: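 Ratio of the oral diarrheal ED50 in fasted male rats to the ig antisecretory ED50 in histamine-stimulated gastric-fistula dogs.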

[3] = test system: Rattus norvegicus; assay: Diarrheal effect after ig administration in rats; format: functional; conditions: po
Method in brief: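 Male Charles River rats, 210–230 g, are fasted 24 h and housed singly. Logarithmically graded oral PG doses are given, N = 6–12. Diarrhea is scored all-or-none at hourly intervals up to 8 h after dosing, and an ED50 is derived.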

[4] = test system: Canis familiaris; assay: Antisecretory activity after ig administration in histamine-stimulated gastric fistula dogs; Range is 5.5-10.0; format: functional; conditions: Canis lupus familiaris, Stomach, po
Method in brief: (§2)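 Conscious gastric-fistula dogs, fasted 18 h, in Pavlov stands with iv 0.15 M NaCl. After basal collection, histamine is infused iv at 1.0 mg/h (about 6.5 mL/h). At the steady-state plateau, the PG is given intragastrically through a dosing plug and the cannula is closed 30 min. Collections are then taken every 15 min and titrated with 0.1 N NaOH to pH 7.0.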

[5] = test system: Canis familiaris; assay: Antisecretory activity after ig administration in histamine-stimulated gastric fistula dogs; Range is 0.3-1.0; format: functional; conditions: Canis lupus familiaris, Stomach, po; method in brief: as §2
[6] = test system: Canis familiaris; assay: Antisecretory activity after iv administration in histamine-stimulated Heidenhain pouch dogs; Range is 0.1-0.3; format: functional; conditions: Canis lupus familiaris; method in brief: as §1
[7] = test system: Canis familiaris; assay: Antisecretory activity after ig administration in histamine-stimulated gastric fistula dogs; Range is 6.5-10.0; format: functional; conditions: Canis lupus familiaris, Stomach, po; method in brief: as §2
[8] = test system: Canis familiaris; assay: Antisecretory activity after ig administration in histamine-stimulated gastric fistula dogs; Range is 2.4-3.0; format: functional; conditions: Canis lupus familiaris, Stomach, po; method in brief: as §2
[9] = test system: Canis familiaris; assay: Antisecretory activity after iv administration in histamine-stimulated Heidenhain pouch dogs.; format: functional; conditions: Canis lupus familiaris; method in brief: as §1
[10] = test system: Canis familiaris; assay: Antisecretory activity after ig administration in histamine-stimulated gastric fistula dogs; Range is 4.5-10.0; format: functional; conditions: Canis lupus familiaris, Stomach, po; method in brief: as §2

Row | Structure (SMILES) | selectivity ratio [2] | ED50 [3] [µg/kg] | other results
1 | CCCCC(C)(O)C/C=C/[C@H]1[C@H](O)CC(=O)[C@@H]1CCCCCCC(=O)OC (stereo not given in full) [MISOPROSTOL] | 66.5 | 366 | ED50 [1]: 0.3 µg/kg; ED50 [4]: 5.5 µg/kg
2 | CCCCC(C)(O)C/C=C/[C@H]1[C@H](O)CC(=O)[C@@H]1CC/C=C\CCC(=O)OC (stereo not given in full) [ENISOPROST] | 208 | 62 | ED50 [5]: 0.3 µg/kg; ED50 [6]: 0.1 µg/kg
3 | CCCCC[C@](C)(O)/C=C/C1[C@H](O)CC(=O)[C@@H]1C/C=C\CCCC(=O)OC (stereo not given in full) | 4.2 | 27 | ED50 [7]: 6.5 µg/kg
4 | CCCCC(C)(C)[C@H](O)/C=C/C1[C@H](O)CC(=O)[C@@H]1C/C=C\CCCC(=O)OC (stereo not given in full) | 4.2 | 10 | ED50 [8]: 2.4 µg/kg
5 | CCCCC(C)(O)C/C=C/[C@H]1[C@H](O)CC(=O)[C@@H]1CC/C=C/CCC(=O)OC (stereo not given in full) |  |  | ED50 [9]: 10 µg/kg
6 | CCCCC(C)(O)C/C=C/[C@H]1[C@H](O)CC(=O)[C@@H]1CCC#CCCC(=O)OC (stereo not given in full) |  |  | ED50 [9]: > 100 µg/kg
7 | CCCCC(C)(O)C/C=C/[C@H]1[C@H](O)CC(=O)[C@@H]1C/C=C\CCCC(=O)OC (stereo not given in full) | 27.6 | 124 | ED50 [1]: 0.3 µg/kg; ED50 [10]: 4.5 µg/kg
